Experimental findings from ChEMBL document CHEMBL1131201, “N-(benzyloxycarbonyl)glycine esters and amides as new anticonvulsants” (J Med Chem, 1998) are described below.

For orientation: ED50 means the dose at which the effect has come halfway, by size or by number of responders. High values mean a need for a large dose, low ones an effect at a small dose.

Data set [1] in a line: Lethality was evaluated after 3h in strychnine test in mice at a dose of 119 mg/kg. The data set is classed as ADME, organism-based. Also on record: dose 119 mg/kg. The settings on record: mouse, in vivo. Summed up: (§1)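 Male NMRI mice (18-25 g) got compound ip at 119 mg/kg in DMSO (2 mL/kg). At 30 min or 3 h after dosing, strychnine chlorhydrate in saline (1.2 mg/mL) was injected sc at 1 mL/kg. Mice were caged singly and observed for 30 min, recording seizure onset, tonic seizures and lethality (%).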

Data set [2] can be described thus: Lethality was evaluated after 0.5 hr in pentylenetetrazole test in mice at a dose of 85 mg/kg. Also on record: dose 85 mg/kg. The settings on record: mouse, in vivo. In kind it is ADME, organism-based. A digest of the protocol:
(§2)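 Male NMRI mice (18-25 g) got compound ip at 119 mg/kg in DMSO (2 mL/kg). At 30 min or 3 h after dosing, pentylenetetrazole in saline was given sc at 85 or 120 mg/kg. Mice were caged singly and watched for 30 min, noting clonic and tonic seizures and deaths. Lethality is given as a percentage.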

Data set [3] deals with Mus musculus. The data set is described as follows: Tonic seizures was evaluated after 0.5 hr in strychnine test in mice at a dose of 119 mg/kg. In kind it is functional. A digest of the protocol:
(§3)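 Male NMRI mice (18-25 g) were dosed ip at 119 mg/kg in DMSO (2 mL/kg). At 30 min or 3 h, strychnine chlorhydrate in saline was given sc (1.2 mg/mL, 1 mL/kg). Mice were observed individually for 30 min, with tonic seizures and lethality recorded as percent of animals.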

Data set [4] relates to Mus musculus. The experiment in a line: Clonic seizures was evaluated after 0.5 hr in 3-mercaptopropionic acid test in mice at a dose of 119 mg/kg. In kind it is functional. A digest of the protocol:
(§4)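 Male NMRI mice (18-25 g). Test compound dissolved in DMSO, given ip at 2 mL/kg. Convulsant given 30 min or 3 h later: pentylenetetrazole (85 or 120 mg/kg) sc in saline, or 3-mercaptopropionic acid 40 mg/kg ip in saline. Mice caged singly and watched 30 min. Clonic and tonic seizures and deaths counted, expressed as % of animals.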

In data set [5] the test system is Mus musculus. The experiment in a line: Clonic seizures was evaluated after 0.5 hr in pentylenetetrazole test in mice at a dose of 120 mg/kg. The data set is classed as functional. Summed up:
as §4

Data set [6] deals with Mus musculus. The data set is described as follows: Tonic seizures was evaluated after 3h in strychnine test in mice at a dose of 119 mg/kg. In kind it is functional. Summed up: as §3
The test system of data set [7] is Mus musculus. The data set is described as follows: Clonic seizures was evaluated after 0.5 hr in pentylenetetrazole test in mice at a dose of 85 mg/kg. The data set is classed as functional.
Data set [8] has as its system Mus musculus. The experiment in a line: Compound was tested for anticonvulsant activity in maximal electroshock seizure(MES) test after 30 min upon intraperitoneal administration to mice. The data set is classed as functional. The note with it: ip, 0.5 h. Summed up: (§5)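 Male OF1 mice (15-25 g), free access to water only during testing. Compound given ip and maximal electroshock applied at 30 min or 3 h. Typically 8-10 mice per compound, dose and time point. Screening at initial 0.4 mmol/kg, scored as protected/tested.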
Background: The maximal electroshock test induces tonic seizures with an electrical stimulus.

The subject of data set [9] is Mus musculus. The data set is described as follows: Clonic seizures was evaluated after 3h in 3-mercaptopropionic acid test in mice at a dose of 119 mg/kg. The data set is classed as functional. Summed up:
as §4

The subject of data set [10] is Mus musculus. The data set is described as follows: Tonic seizures was evaluated after 0.5 hr in pentylenetetrazole test at a dose of 120 mg/kg. The data set is classed as functional. Summed up: (§6)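 Male NMRI mice (18-25 g) were dosed ip at 119 mg/kg in DMSO (2 mL/kg). At 30 min or 3 h, pentylenetetrazole in saline was given sc at 85 or 120 mg/kg (the convulsant dose named in each line). Mice were observed individually for 30 min, with clonic and tonic seizures and deaths noted as percent of animals.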

Data set [11] is described as follows: Lethality was evaluated after 3h in pentylenetetrazole test in mice at a dose of 85 mg/kg. The data set is classed as ADME, organism-based. Set-up: dose 85 mg/kg. The note with it: mouse, in vivo. A digest of the protocol: as §2
Data set [12] concerns Mus musculus. The experiment in a line: Clonic seizures was evaluated after 3h in pentylenetetrazole test in mice at a dose of 85 mg/kg. The data set is classed as functional.
A short description of data set [13]: Lethality was evaluated after 0.5 hr in strychnine test in mice at a dose of 119 mg/kg. The data set is classed as ADME, organism-based. Also on record: dose 119 mg/kg. The note with it: mouse, in vivo. A digest of the protocol: as §1
Data set [14] has as its system Mus musculus. The experiment in a line: Tonic seizures was evaluated after 0.5 hr in 3-mercaptopropionic acid test in mice at a dose of 119 mg/kg. In kind it is functional. A digest of the protocol:
(§7)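 Male NMRI mice (18-25 g) received test agent ip at 119 mg/kg, dissolved in DMSO, 2 mL/kg. 40 mg/kg 3-mercaptopropionic acid in saline was injected ip 30 min or 3 h later. Percentage of animals with tonic seizures was recorded.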

Data set [15] can be described thus: Lethality was evaluated after 3h in 3-mercaptopropionic acid test in mice at a dose of 119 mg/kg. The data set is classed as ADME, organism-based. Set-up: dose 119 mg/kg. The note with it: mouse, in vivo. Summed up:
(§8)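 Male NMRI mice (18-25 g, bred in-house) got test compound ip at 119 mg/kg, dissolved in DMSO and given at 2 mL/kg. At 30 min or 3 h after dosing, 3-mercaptopropionic acid in saline was injected ip at 40 mg/kg. Deaths were recorded and reported as percent lethality.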

Data set [16] relates to Mus musculus. The data set is described as follows: Tonic seizures was evaluated after 3h in pentylenetetrazole test at a dose of 85 mg/kg. In kind it is functional. Summed up: as §6
Data set [17] is described as follows: Lipophilicity value was evaluated. The data set is classed as physicochemical. The settings on record: RP-HPLC. Summed up: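 Lipophilicity by RP-HPLC on a C18 column at 1.0 mL/min. Mobile phases were 10-50% […] with 50-90% 0.01 M phosphate buffer pH 7.4. Triplicate runs per eluent. log k_o extrapolated from at least four eluent compositions. ClogP also calculated.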

Data set [18] in a line: Lethality was evaluated after 0.5 hr in 3-mercaptopropionic acid test in mice at a dose of 119 mg/kg. The data set is classed as ADME, organism-based. Set-up: dose 119 mg/kg. The settings on record: mouse, in vivo. Summed up: as §8
Data set [19] has as its system Mus musculus. The experiment in a line: Tonic seizures was evaluated after 0.5 hr in pentylenetetrazole test at a dose of 85 mg/kg. The data set is classed as functional. A digest of the protocol:
as §6

The subject of data set [20] is Mus musculus. The experiment in a line: Tonic seizures was evaluated after 3h in 3-mercaptopropionic acid test in mice at a dose of 119 mg/kg. In kind it is functional. A digest of the protocol:
as §7

Data set [21] can be described thus: Lethality was evaluated after 0.5 hr in pentylenetetrazole test in mice at a dose of 120 mg/kg. The data set is classed as ADME, organism-based. The note with it: mouse, in vivo. Set-up: dose 120 mg/kg. Summed up:
as §2

Data set [22] concerns Mus musculus. The experiment in a line: Compound was tested for anticonvulsant activity in maximal electroshock seizure(MES) test after 3 hours upon intraperitoneal administration to mice. In kind it is functional. The note with it: ip. Summed up:
as §5

With `O=C(CNC(=O)OCc1ccccc1)NCc1ccccc1`, the Lethality in data set [1] is 80%; in data set [2] it was 22%; in [11], 60%; in data set [13], 17%; in data set [15] it was 30%; in data set [18] it was 0%. For the same molecule, the Lethality in data set [21] is on record as 50%. Moreover, the Tonic seizures in the data set on Mus musculus [3] came out at 33%; in the data set on Mus musculus [6], 80%; in the data set on Mus musculus [10], 0%; in the data set with Mus musculus [14], 17%; in the data set on Mus musculus [16] it was 70%; in the data set on Mus musculus [19], 0%. Further, in the data set on Mus musculus [20], the Tonic seizures stood at 0%. Moreover, the Clonic seizures came out at 83% with Mus musculus [4]; 83% with Mus musculus [5]; 67% with Mus musculus [7]; 100% with Mus musculus [9]; 80% with Mus musculus [12]. In addition, the results for the ED50 in the data set with Mus musculus [8] and in the data set with Mus musculus [22] were 4.8 mg/kg and 11.6 mg/kg, respectively. Besides, the “Log Ko” value in [17] came out at 3.5.
